ChEMBL document CHEMBL1177636, “Optimization of isochromanone based urotensin II receptor agonists” (Bioorg Med Chem, 2010)
Activity calls are given as the source filed them. The calls are words filed in the database; no cut-off is given here.

Experiments:
Assay type in all cases: functional, cell-based
[1] = target: T1, Urotensin-2 receptor (Homo sapiens, UniProt Q9UKP6); experiment: (§1) Agonist activity against human urotensin 2 receptor expressed in […] cells assessed as beta-galactosidase activity after 5 days by R-SAT assay
T1 sequence (Q9UKP6 whole entry): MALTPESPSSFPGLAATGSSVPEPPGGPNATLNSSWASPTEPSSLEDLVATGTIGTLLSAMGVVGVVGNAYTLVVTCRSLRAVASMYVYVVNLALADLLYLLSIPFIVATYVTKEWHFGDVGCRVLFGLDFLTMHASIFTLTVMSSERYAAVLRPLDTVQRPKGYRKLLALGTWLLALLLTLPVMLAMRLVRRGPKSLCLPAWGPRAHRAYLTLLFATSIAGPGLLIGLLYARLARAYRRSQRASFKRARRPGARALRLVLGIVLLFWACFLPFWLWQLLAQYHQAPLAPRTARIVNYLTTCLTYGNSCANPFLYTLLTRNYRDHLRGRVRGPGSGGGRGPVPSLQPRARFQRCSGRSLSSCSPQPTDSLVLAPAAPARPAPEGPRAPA
How it was run: (§2)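 R-SAT in NIH-3T3 cells grown to 80% confluence in DMEM with 10% bovine calf serum, then transfected for 18 h with human UII receptor plus a β-galactosidase marker. Cells were frozen and thawed into DMEM with 0.4% calf serum and 30% UltraCulture, then incubated with compound for 5 days in 5% CO₂. Reporter read at 420 nm. Eight doses in triplicate, 2–5 EC₅₀ determinations, reported as mean ± SD; efficacy normalized to UII = 100%.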

[2] = target: T2, Urotensin-2 receptor (Homo sapiens) (UniProt Q9UKP6); experiment: Agonist activity against human urotensin 2 receptor expressed in […] cells assessed as beta-galactosidase activity after 5 days by R-SAT assay relative to Urotensin-2; how it was run: as §2
T2 sequence (whole entry): T1 sequence (Q9UKP6 whole entry)

[3] = target: T2, Urotensin-2 receptor (Homo sapiens); experiment: as §1; how it was run: as §2
[4] = target: Somatostatin receptor type 1 (Homo sapiens) (UniProt P30872); experiment: Agonist activity against human SST1 receptor expressed in […] cells assessed as beta-galactosidase activity at 3 uM after 5 days by R-SAT assay
Sequence of Somatostatin receptor type 1 (Homo sapiens) (P30872 whole entry): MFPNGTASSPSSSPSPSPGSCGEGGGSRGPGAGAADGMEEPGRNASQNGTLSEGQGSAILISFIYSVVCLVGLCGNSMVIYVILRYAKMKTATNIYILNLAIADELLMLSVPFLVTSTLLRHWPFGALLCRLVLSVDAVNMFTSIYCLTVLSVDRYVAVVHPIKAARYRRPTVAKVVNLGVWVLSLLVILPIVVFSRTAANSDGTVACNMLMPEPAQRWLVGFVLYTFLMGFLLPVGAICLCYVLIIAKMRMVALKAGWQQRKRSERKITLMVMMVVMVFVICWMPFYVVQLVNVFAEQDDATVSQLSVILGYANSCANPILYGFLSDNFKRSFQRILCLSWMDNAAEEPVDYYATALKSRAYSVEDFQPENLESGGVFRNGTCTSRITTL

[5] = target: Somatostatin receptor type 4 (Homo sapiens) (UniProt P31391); experiment: Agonist activity against human SST4 receptor expressed in […] cells assessed as beta-galactosidase activity at 3 uM after 5 days by R-SAT assay
Sequence of Somatostatin receptor type 4 (Homo sapiens) (P31391 whole entry): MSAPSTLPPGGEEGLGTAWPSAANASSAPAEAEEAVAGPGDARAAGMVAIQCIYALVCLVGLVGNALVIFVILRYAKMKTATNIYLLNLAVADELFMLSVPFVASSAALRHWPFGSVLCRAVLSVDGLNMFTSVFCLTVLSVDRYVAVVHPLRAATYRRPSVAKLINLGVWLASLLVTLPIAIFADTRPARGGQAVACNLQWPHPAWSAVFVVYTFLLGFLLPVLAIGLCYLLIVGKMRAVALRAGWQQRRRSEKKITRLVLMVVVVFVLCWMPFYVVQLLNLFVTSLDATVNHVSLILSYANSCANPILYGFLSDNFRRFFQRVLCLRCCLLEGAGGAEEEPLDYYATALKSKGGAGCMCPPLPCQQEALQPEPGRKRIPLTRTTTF

EC50 [1]	Efficacy [2]	pEC50 [3]	Activity [4]	Activity [5]	SMILES
1740 nM	118%				COc1ccc2c(c1C)CC(CCN(C)C)(c1ccc(Cl)cc1)OC2=O (stereo unspecified)
2240 nM	145%				CC(C)N1C(=O)c2ccccc2CC1(CCN(C)C)c1ccc(Cl)cc1 (stereo unspecified)
1150 nM	124%				CN(C)CCC1(c2ccc(Cl)cc2)Cc2ccc3ccccc3c2C(=O)O1 (stereo unspecified)
	inactive	inactive			C=CCN(CC=C)c1ccc(C2(CCN(C)C)Cc3ccccc3C(=O)O2)cc1 (stereo unspecified)
933 nM	127%				CN(C)CCC1(c2ccc(Br)cc2)Cc2ccccc2C(=O)O1 (stereo unspecified)
3800 nM	118%				C[N+](C)(C)CCC1(c2ccc(Cl)cc2)Cc2ccccc2C(=O)O1 (stereo unspecified)
501 nM	110%				CN(C)CCC1(c2ccc(Cl)cc2)Cc2ccccc2CO1 (stereo unspecified)
724 nM	132%				C=CCN(CC=C)c1ccc2c(c1)CC(CCN(C)C)(c1ccc(Cl)cc1)OC2=O (stereo unspecified)
1950 nM	46%				CNCCC1(c2ccc(Cl)cc2)Cc2ccccc2C(=O)O1 (stereo unspecified)
148 nM	126%				Cc1cc2c(cc1C)C(=O)OC(CCN(C)C)(c1ccc3ccccc3c1)C2 (stereo unspecified)
51.3 nM	98%		inactive	31%	Cc1cc2c(cc1C)C(=O)OC(CCN(C)C)(c1ccc(Cl)c(Cl)c1)C2 (stereo unspecified)
676 nM	172%				CN(C)CCC1(c2ccc(Cl)c(Cl)c2)Cc2ccccc2C(=O)O1 (stereo unspecified)
692 nM	47%				Cc1cc2c(cc1C)CC(CCN(C)C)(c1ccc(Cl)cc1)OC2 (stereo unspecified)
1170 nM	151%				COc1cccc2c1CC(CCN(C)C)(c1ccc(Cl)cc1)N(C)C2=O (stereo unspecified)
	inactive	inactive			CN(C)CCC1(c2ccc(C#Cc3ccccc3)cc2)Cc2ccccc2C(=O)O1 (stereo unspecified)
5250 nM	156%				COc1cc(OC)cc(C2(CCN(C)C)Cc3cc(C)c(C)cc3C(=O)O2)c1 (stereo unspecified)
2400 nM	55%				C=CCN(CC=C)c1cccc(C2(CCN(C)C)Cc3ccccc3C(=O)O2)c1 (stereo unspecified)
955 nM	165%				COc1ccc2c(c1)CC(CCN(C)C)(c1ccc(Cl)cc1)OC2=O (stereo unspecified)
263 nM	49%				Cc1cc2c(cc1C)CC(CCN(C)C)(c1ccc3ccccc3c1)OC2 (stereo unspecified)
2290 nM	152%				CN(C)CCC1(c2ccc(Cl)cc2)Cc2ccccc2C(=O)N1C (stereo unspecified)
2880 nM	149%				COc1cccc(C2(CCN(C)C)Cc3cc(C)c(C)cc3C(=O)O2)c1 (stereo unspecified)
	inactive	inactive			CN(C)CCC1(c2ccc(-c3ccccc3)cc2)Cc2ccccc2C(=O)O1 (stereo unspecified)
	inactive	inactive			CN(C)CCC1(c2ccc(Cl)cc2)Cc2cc(-c3ccccc3)ccc2C(=O)O1 (stereo unspecified)
1410 nM	50%				CN(C)CCC1(c2cccc(-c3ccccc3)c2)Cc2ccccc2C(=O)O1 (stereo unspecified)
2950 nM	68%				CN(C)CCC1(c2cccc(Br)c2)Cc2ccccc2C(=O)O1 (stereo unspecified)
4170 nM	77%				C=CCN(C)CCC1(c2ccc(Cl)cc2)Cc2ccccc2C(=O)O1 (stereo unspecified)
1150 nM	54%				CN(C)CCC1(c2ccc(Oc3ccccc3)cc2)Cc2ccccc2C(=O)O1 (stereo unspecified)
